Measured values as given in ChEMBL document CHEMBL5715946 (Chem Biol, 2010).
Calls of active or inactive are those of the source. No cut-off for these calls is given here.

Assays:
[1] = test system: H9c2; assay: Effect on protein oxidation in rat H9c2 cells at 10 uM incubated for 24 hrs under serum-free medium by Western blot analysis; assay type: functional, cell-based
[2] = test system: Cardiac muscle cell; assay: Cytoprotective activity against serum deprivation-induced neonatal Wistar rat cardiomyocyte death assessed as increase in cell viability measured after 4 days by WST-8 assay; assay type: functional
How it was run: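 Primary neonatal rat cardiomyocytes were isolated by proteinase digestion, with preplating to remove adherent non-myocytes. Death was induced by serum deprivation at low density (3×10^5 cells/ml) for 4 days with compound present. Viability was read by WST-8. MEC1.5 is the concentration giving a 50% rise in viability. n = 3.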

[3] = test system: Cardiac muscle cell; assay: Potency index, ratio of trolox MEC1.5 to test compound MEC1.5 for cytoprotective activity against serum deprivation-induced neonatal Wistar rat cardiomyocyte death; assay type: functional
[4] = Upregulation of NAD(P)H-menadione oxidoreductase gene expression in serum-deprived neonatal Wistar rat cardiomyocyte at 0.37 uM incubated for 21 hrs by microarray analysis relative to control; assay type: functional, Cardiac muscle cell
How it was run: (§1)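 Primary neonatal rat cardiomyocytes cultured with or without 0.37 μM compound in serum-free medium for 21 hr. Total RNA profiled on the rat genome U34A GeneChip array (about 7000 known genes).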

[5] = Upregulation of glutathione S-transferase Ya subunit gene expression in serum-deprived neonatal Wistar rat cardiomyocyte at 0.37 uM incubated for 21 hrs by microarray analysis relative to control; assay type: functional, Cardiac muscle cell
How it was run: (§2)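 Primary neonatal rat cardiomyocytes, isolated by proteinase digestion with preplating to deplete nonmyocytes, cultured in serum-free medium with or without 0.37 μM compound for 21 hr. Total RNA was recovered and global expression profiled on an Affymetrix GeneChip rat genome U34A array (about 7000 known genes). Change is relative to untreated cells.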

[6] = Upregulation of multidrug resistance protein gene expression in serum-deprived neonatal Wistar rat cardiomyocyte at 0.37 uM incubated for 21 hrs by microarray analysis relative to control; assay type: functional, Cardiac muscle cell; how it was run: as §2
[7] = Upregulation of Fischer 344 GST Yc subunit gene expression in serum-deprived neonatal Wistar rat cardiomyocyte at 0.37 uM incubated for 21 hrs by microarray analysis relative to control; assay type: functional, Cardiac muscle cell; how it was run: as §1
[8] = Upregulation of glutathione reductase gene expression in serum-deprived neonatal Wistar rat cardiomyocyte at 0.37 uM incubated for 21 hrs by microarray analysis relative to control; assay type: functional, Cardiac muscle cell; how it was run: as §2
[9] = Upregulation of glutathione S-transferase Yc1 subunit gene expression in serum-deprived neonatal Wistar rat cardiomyocyte at 0.37 uM incubated for 21 hrs by microarray analysis relative to control; assay type: functional, Cardiac muscle cell; how it was run: as §2
[10] = Upregulation of bilirubin-specific UDP glucuronosyltransferase gene expression in serum-deprived neonatal Wistar rat cardiomyocyte at 0.37 uM incubated for 21 hrs by microarray analysis relative to control; assay type: functional, Cardiac muscle cell; how it was run: as §1
[11] = Upregulation of 3-methylcholanthrene-inducible UDP-glucuronosyltransferase gene expression in serum-deprived neonatal Wistar rat cardiomyocyte at 0.37 uM incubated for 21 hrs by microarray analysis relative to control; assay type: functional, Cardiac muscle cell; how it was run: as §1
[12] = test system: Antioxidant response element; assay: Induction of ARE activity in serum-deprived neonatal Wistar rat cardiomyocytes assessed as increase in HO-1 mRNA level up to 3 uM measured after 24 hrs by RT-qPCR analysis; assay type: cell-based; details: Cardiomyocyte
How it was run: (§3)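 Neonatal rat cardiomyocytes exposed to samples or vehicle in M-199 with 1% penicillin-streptomycin, no serum, for 24 hr. GST Ya and HO-1 mRNA measured by real-time qPCR (mean ± SD, n = 3); protein by western blot with β-actin as control.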

[13] = test system: Antioxidant response element; assay: Induction of ARE activity in serum-deprived neonatal Wistar rat cardiomyocytes assessed as increase in HO-1 expression up to 400 nM measured after 24 hrs by Western blot analysis; assay type: cell-based; details: Cardiomyocyte; how it was run: as §3
[14] = molecular target: Macrophage migration inhibitory factor (Rattus norvegicus) (UniProt P30904); assay: Inhibition of recombinant rat MIF expressed in Escherichia coli BL21 (DE3) assessed as reduction in tautomerase activity at 30 uM using L-dopachrome carboxy-methyl ester as substrate by spectrophotometry relative to control
How it was run: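 Purified recombinant rat MIF tautomerase assayed with purified L-dopachrome carboxy-methyl ester as substrate in pH 6.0 buffer; rate taken over the initial 30 s. Mean ± SD, n = 4.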

[15] = molecular target: Macrophage migration inhibitory factor (Rattus norvegicus) (UniProt P30904); assay: Binding affinity to BTZO-12 sensor chip immobilized recombinant rat MIF expressed in Escherichia coli BL21 (DE3) at pH 6 by SPR analysis
How it was run: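 SPR on a BTZO-12-type sensor chip with purified recombinant rat MIF, binding compared at pH 6.0 and pH 7.3.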

[16] = molecular target: T1, Macrophage migration inhibitory factor (Homo sapiens) (UniProt P14174); assay: Binding affinity to BTZO-12 sensor chip immobilized recombinant human N-terminal His-tagged MIF expressed in Escherichia coli BL21 (DE3) by SPR analysis
T1 sequence (whole entry): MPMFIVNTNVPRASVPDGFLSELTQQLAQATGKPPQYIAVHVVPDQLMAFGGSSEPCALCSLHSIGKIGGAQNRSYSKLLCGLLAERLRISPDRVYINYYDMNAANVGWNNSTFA
How it was run: (§4)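 Sensor chip carrying immobilized BTZO-12; MIF (wild type or point mutants) passed over it and specific binding monitored by surface plasmon resonance.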

[17] = species: Homo sapiens; assay: Binding affinity to BTZO-12 sensor chip immobilized recombinant human N-terminal His-tagged MIF C59S mutant expressed in Escherichia coli BL21 (DE3) by SPR analysis; how it was run: as §4
[18] = molecular target: T1, Macrophage migration inhibitory factor (Homo sapiens); assay: Binding affinity to BTZO-12 sensor chip immobilized recombinant human C-terminal His-tagged MIF expressed in Escherichia coli BL21 (DE3) by SPR analysis; how it was run: as §4
[19] = molecular target: T2, Macrophage migration inhibitory factor (Homo sapiens, UniProt P14174); assay: Binding affinity to recombinant human C-terminal His-tagged MIF expressed in Escherichia coli BL21 (DE3) at 400 nM incubated for 6 hrs using labelled compound by scintillation proximity assay
T2 sequence (P14174 whole entry): T1 sequence (whole entry)
How it was run: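 Scintillation proximity assay: 6His-tagged protein (hMIF, rat GST Ya or rat VILIP3) captured on copper His-tag SPA beads with [3H]-BTZO-1; emitted light counted on a microplate scintillation counter. Mean of n = 2.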

[20] = molecular target: Macrophage migration inhibitory factor (Rattus norvegicus) (UniProt P30904); assay: Inhibition of MIF tautomerase activity in rat H9c2 cells at 30 uM using L-dopachrome carboxy-methyl ester as substrate incubated for 6 hrs under serum-free medium by spectrophotometry relative to control; assay type: cell-based
How it was run: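 H9c2 cells exposed to 30 μM compound for 6 hr; MIF tautomerase activity then measured in cell lysate.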

[21] = Reduction in MIF expression in MIF siRNA transfected rat H9c2 cell lysates at 3 uM measured after 24 hrs ELISA relative to control; assay type: functional; design: scale not given: the % may be the effect or the level left
How it was run: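 H9c2 cells transfected with 100 nM rat MIF siRNA or negative-control siRNA using Oligofectamine in Opti-MEM, then treated with 3 μM compound for 24 hr. MIF mRNA by real-time qPCR; MIF protein in cell lysate and medium by ELISA. Mean ± SD, n = 3.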

[22] = test system: Antioxidant response element; assay: Induction of ARE-mediated HO-1 mRNA expression in MIF siRNA transfected rat H9c2 cells at 3 uM measured after 24 hrs in presence of rat MIF by RT-qPCR analysis; assay type: cell-based
How it was run: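 H9c2 cells transfected with MIF siRNA or control siRNA (100 nM, Oligofectamine), then treated with 3 μM compound with or without 0.8 μM rMIF for 24 hr. GST Ya and HO-1 mRNA by real-time qPCR; mean ± SD, n = 3. MIF effect on drug efficacy tested by Aspin-Welch test.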

Macrophage migration inhibitory factor (Rattus norvegicus), sequence (P30904 2-115 limits assumed): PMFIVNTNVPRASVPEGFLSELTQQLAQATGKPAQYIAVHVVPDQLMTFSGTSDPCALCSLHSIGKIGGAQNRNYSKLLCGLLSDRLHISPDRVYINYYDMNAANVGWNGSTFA

With `O=c1nc(-c2ccccn2)sc2ccccc12` [BTZO-1] the Activity [1] was “inactive”, the MEC1.5 ([2]; time 4 day) was 16 nM and the Activity ([2]; time 4.0 day) was “Dose-Dependent Effect”. For the same molecule, the Ratio [3] was 10000, the “fold change (FC)” value [4] was 2.8 and the “fold change (FC)” value [5] was 12. For the same molecule, the “fold change (FC)” value [6] was 2.7, the “fold change (FC)” value [7] was 2.3 and the “fold change (FC)” value [8] was 4.4. For the same molecule, the “fold change (FC)” value [9] was 2.1, the “fold change (FC)” value [10] was 5.2 and the “fold change (FC)” value [11] was 2.1. The Activity [12] was “Active”, the Activity [13] was “Active” and the inhibition [14] was 13%. The Activity [15] was “Active”, the Activity [16] was “Active” and the Activity [17] was “Active”. The Activity [18] was “Active”, the Kd [19] was 68.6 nM and the inhibition [20] was 20%. The Activity [21] was roughly 50% and the Activity [22] was “Active”.
